Measured values from different studies.
Compare with care: the assays were run in different laboratories.
Target: Sodium-dependent serotonin transporter (SLC6A4, Homo sapiens, UniProt P31645)

c1ccc(C(NCCNC(c2ccccc2)c2ccccc2)c2ccccc2)cc1 gave an inhibition of 29% (transporter uptake, inhibitor; 10 µM).
For CCN(CC)CCCC[C@H](NC(=O)[C@H](CC(C)C)NC(=O)[C@H](C)NC(=O)[C@H](Cc1ccccc1)NC(=O)c1ccc(C(C)(C)C)cc1)C(=O)N[C@@H](CO)C(=O)OC, the inhibition was 5% (ligand displacement, radioligand; 10 µM).
With C[C@H](C(=O)N[C@H]1COc2ccccc2[C@@H]1S(C)(=O)=O)c1ccc(F)cc1 the inhibition was 11% (transporter uptake, inhibitor; 10 µM).
Clc1ccc2c(C3CCN(CCc4c[nH]c5ccccc45)CC3)c[nH]c2c1 gave an inhibition of 99% (ligand displacement, radioligand; 10 µM).
With CN(CCN1CCC(OC(=O)Nc2ccccc2-c2ccccc2)CC1)C(=O)c1ccc(CN2CCC(C(N)=O)CC2)cc1 the inhibition was -1% (ligand displacement, radioligand; 1 µM).
For CCc1ccccc1C(=O)Nc1n[nH]c2c(C)c(F)c(C3C(C#N)=C(C)N(C)C(C)=C3C#N)cc12, the inhibition was -6.24% (ligand displacement; 10 µM).
For CC(C)N1CCC[C@H]1CNC(=O)c1cn(C2CCCC2)c(=O)c2c1c1ccccc1n2C, the inhibition was 22% (ligand displacement, radioligand; 10 µM).
For COCc1c(-c2cc3cc(C)cc(OC)c3s2)c2c(N)ncnn2c1CN1CCNC(=O)C1, the inhibition was 3% (ligand displacement, radioligand; 10 µM).
The inhibition of COc1ccc(S(=O)(=O)N2CCCCC2)cc1C is reported as < 30% (ligand displacement, radioligand; 10 µM).
With C[C@H](NC(=O)Nc1cc2[nH]ncc2c(CO)n1)c1ccccn1 the inhibition was -0.787% (cell-free assay; 10 µM).
